In data set [1] the test system is H9. Put plainly: Inhibitory activity against HIV-1 replication in H9 lymphocytes. The class given is functional, cell-based. As to conditions: Homo sapiens. The procedure, abridged:
(§1)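 They were infected with HIV-1 at a moi of 0.1–0.01 for 4 h, washed three times, and then cultured for 4 days with graded drug concentrations; AZT was run as a control. Day-4 cell-free supernatant p24 was measured by ELISA. Toxicity was measured by Coulter counts of mock-infected cells.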

For data set [2], the system named is H9. Put plainly: Toxicity was determined in H9 lymphocytes. The format is functional, cell-based. The settings on record: Homo sapiens. The procedure, abridged:
as §1

Data set [3] in a line: Therapeutic index is the ratio of IC50 to EC50 in H9 lymphocytes. The class given is cell-based. The settings on record: human, read-out: TI. The procedure, abridged:
as §1

Data set [4] deals with H9. Put plainly: Inhibitory activity against HIV-1 replication in H9 lymphocytes; NS= no suppression. The format is functional, cell-based. The settings on record: Homo sapiens. The procedure, abridged: as §1

The source made the active and inactive calls. The calls are words filed in the database; no cut-off is given here.

As usually defined, the EC50 is the concentration needed to bring the measured effect to its halfway point. The low end stands for a more potent agent, the high end for a less potent agent. Usually IC50 stands for the midpoint of a concentration-inhibition curve. A higher IC50 goes with lower potency. In the data set on H9 [1], `CC1(C)Oc2ccc3c4c(c(=O)oc3c2[C@@H](OC(=O)C23CCC(C)(C(=O)O2)C3(C)C)[C@H]1OC(=O)C12CCC(C)(C(=O)O1)C2(C)C)CCCC4` (stereo partly drawn) came in with a concentration giving a half-maximal response (EC50) of 2.12 nM. Also, the IC50 in the data set with H9 [2] is > 148000 nM. Also, the selectivity ratio in data set [3] was > 69800.

In the data set on H9 [1], `Cc1c(C)c2ccc3c(c2oc1=O)[C@@H](OC(=O)C12CCC(C)(C(=O)O1)C2(C)C)[C@@H](OC(=O)C12CCC(C)(C(=O)O1)C2(C)C)C(C)(C)O3` (stereo partly drawn) had an EC50 of 1.92 nM. In addition, in the data set on H9 [2], the IC50 was > 154000 nM. Further, in data set [3], the selectivity ratio was > 80200.

In the data set on H9 [1], `COc1cc2c(c3oc(=O)cc(C)c13)[C@@H](OC(=O)C13CCC(C)(C(=O)O1)C3(C)C)[C@@H](OC(=O)C13CCC(C)(C(=O)O1)C3(C)C)C(C)(C)O2` (stereo partly drawn) returned an EC50 of 0.00721 nM. The 50% inhibitory concentration (IC50) in the data set with H9 [2] is > 150000 nM. Also, the selectivity ratio in data set [3] was > 2.08e+07.

Compound `Cc1cc2c(C)cc3c(c2oc1=O)[C@@H](OC(=O)C12CCC(C)(C(=O)O1)C2(C)C)[C@@H](OC(=O)C12CCC(C)(C(=O)O1)C2(C)C)C(C)(C)O3` (stereo partly drawn) yielded an EC50 in the data set with H9 [1] of 9.1 nM. Moreover, the half-inhibitory concentration (IC50) in the data set with H9 [2] was > 154000 nM. Further, the selectivity ratio in data set [3] was > 16900.

In the data set with H9 [1], `CC1(C)Oc2ccc3ccc(=O)oc3c2[C@@H](OC(=O)C23CCC(C)(C(=O)O2)C3(C)C)[C@H]1OC(=O)C12CCC(C)(C(=O)O1)C2(C)C` (stereo partly drawn) showed an EC50 of 0.256 nM. Besides, the selectivity ratio in data set [3] turned out to be 137000.

On to `Cc1cc2c(c3oc(=O)cc(C(C)C)c13)[C@@H](OC(=O)C13CCC(C)(C(=O)O1)C3(C)C)[C@@H](OC(=O)C13CCC(C)(C(=O)O1)C3(C)C)C(C)(C)O2` (stereo partly drawn), for which the IC50 with H9 [2] was > 147000 nM. In addition, the NS result with H9 [4] was “inactive”.

`Cc1c(Cl)c(=O)oc2c3c(ccc12)OC(C)(C)[C@H](OC(=O)C12CCC(C)(C(=O)O1)C2(C)C)[C@@H]3OC(=O)C12CCC(C)(C(=O)O1)C2(C)C` (stereo partly drawn) showed an EC50 in the data set on H9 [1] of 2.01 nM. The compound also registered a half-maximal inhibitory concentration (IC50) in the data set on H9 [2] of 104000 nM. In addition, the selectivity ratio in data set [3] came out at 51700.

Compound `Cc1cc(=O)oc2c3c(cc(OCc4ccccc4)c12)OC(C)(C)[C@H](OC(=O)C12CCC(C)(C(=O)O1)C2(C)C)[C@@H]3OC(=O)C12CCC(C)(C(=O)O1)C2(C)C` (stereo partly drawn) showed an EC50 in the data set with H9 [1] of 1540 nM. In the data set with H9 [2], this compound came in with an IC50 of 135000 nM. In data set [3], the selectivity ratio amounted to 87.7.

Consider `Cc1c(-c2ccccc2)c(=O)oc2c3c(ccc12)OC(C)(C)[C@H](OC(=O)C12CCC(C)(C(=O)O1)C2(C)C)[C@@H]3OC(=O)C12CCC(C)(C(=O)O1)C2(C)C` (stereo partly drawn), for which the EC50 with H9 [1] came out at 43700 nM. For the same compound, the IC50 with H9 [2] was > 140000 nM. The selectivity ratio in data set [3] was > 3.2.

`Cc1cc2c(c3oc(=O)cc(C)c13)[C@@H](OC(=O)C13CCC(C)(C(=O)O1)C3(C)C)[C@@H](OC(=O)C13CCC(C)(C(=O)O1)C3(C)C)C(C)(C)O2` (stereo partly drawn) showed an EC50 with H9 [1] of 4.19 nM. Besides, the concentration for half-maximal inhibition (IC50) with H9 [2] is > 154000 nM. In addition, the selectivity ratio in data set [3] is > 36800.
